One data set has as its system MCF7. Nature of the data set: Cytotoxicity against human MCF7 cells assessed as cell growth after 2 days by sulforhodamine B assay. Type of data set: functional. Conditions: MCF7, 48 h. In outline: (§1)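 NCI cell lines were run by the Monks method: cells were plated with compounds from DMSO stocks and incubated 2 days at 37 °C in 5% CO2, in duplicate. Cells were fixed with cold TCA, stained with 0.4% SRB, and the bound dye was solubilized in 10 mM tris-base and read at 515 nm. The zero-day control was subtracted, and GI50 was taken from the curves.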
A general note: Sulforhodamine B stains cellular protein and so reports cell mass.

A further data set relates to NCI-H460. Nature of the data set: Cytotoxicity against human H460 cells assessed as cell growth after 2 days by sulforhodamine B assay. It counts as functional. Particulars: NCI-H460, 48 h. In outline:
as §1

A further data set deals with SF-268. The data set is described as follows: Cytotoxicity against human SF268 cells assessed as cell growth after 2 days by sulforhodamine B assay. Type of data set: functional. Conditions: SF-268, 48 h. The procedure, abridged:
as §1

Data set [1] can be described thus: Cytotoxicity against human erythrocytes assessed as hemolysis by spectrometric analysis. Type of data set: cell-based, Erythrocyte. The procedure, abridged: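 Human heparinized red blood cells were washed in PBS at pH 7.0 and suspended at 4% in sterile 5% glucose. Compounds from DMSO stocks were diluted in 5% glucose to final concentrations of 250 to 0.24 µg/ml and incubated with the cells at 37 °C. Released hemoglobin was read at 540 nm. HC50 is the concentration giving 50% lysis relative to the drug-free value.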

Another data set deals with Candida albicans. The data set is described as follows: Antifungal activity against Candida albicans ATCC 10213. Type of data set: functional. In outline:
(§2)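 CLSI M27-A3 broth microdilution in RPMI-1640 buffered to pH 7.0 with MOPS. Inoculum 1-5 × 10^3 CFU/mL. Compound twofold dilutions from 250 to 0.24 µg/ml, final DMSO <1%. Incubated at 35 °C in a moist, dark chamber and read at 48 h. MIC is the lowest concentration giving total growth inhibition. For MFC, 5 µL from clear wells was plated in duplicate on SDA; MFC is the lowest concentration with no growth.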

The next data set has as its system Candida tropicalis. Nature of the data set: Antifungal activity against Candida tropicalis C 131 2000. It counts as functional. In outline:
as §2

Another data set relates to Saccharomyces cerevisiae. Nature of the data set: Antifungal activity against Saccharomyces cerevisiae ATCC 9763. It counts as functional. The procedure, abridged: as §2
The subject of another data set is Cryptococcus neoformans. The data set is described as follows: Antifungal activity against Cryptococcus neoformans ATCC 32264. Type of data set: functional. In outline:
as §2

The next data set relates to Aspergillus fumigatus. The data set is described as follows: Antifungal activity against Aspergillus fumigatus ATCC 26934. It counts as functional. The procedure, abridged: (§3)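 Broth microdilution per CLSI M38-A2 in RPMI-1640 with MOPS at pH 7.0. Inoculum 1-5 × 10^3 CFU/mL, with twofold compound dilutions spanning 250-0.24 µg/ml (final DMSO <1%). Plates incubated at 35 °C, moist and dark, and read when the control fungus had grown. MIC is total growth inhibition. MFC comes from subculturing clear wells in duplicate onto SDA.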

The test system of the next data set is Aspergillus flavus. The data set is described as follows: Antifungal activity against Aspergillus flavus ATCC 9170. Type of data set: functional. In outline: as §3
The next data set has as its system Aspergillus niger. Nature of the data set: Antifungal activity against Aspergillus niger ATCC 9029. Type of data set: functional. The procedure, abridged:
as §3

The test system of the next data set is Nannizzia gypsea. Nature of the data set: Antifungal activity against Microsporum gypseum C 115 2000. It counts as functional. The procedure, abridged:
(§4)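 Dermatophytes tested by CLSI M38-A2 microdilution in MOPS-buffered RPMI-1640 at pH 7.0. Inoculum 1-5 × 10^3 CFU/mL; compounds 250 to 0.24 µg/ml in twofold steps, final DMSO <1%. Incubated at 28 °C in a moist, dark chamber and read according to control growth. MIC is the lowest concentration with complete inhibition. MFC is the lowest concentration with no growth after duplicate subculture on SDA.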

A further data set has as its system Trichophyton rubrum. Nature of the data set: Antifungal activity against Trichophyton rubrum C 113 2000. Type of data set: functional. The procedure, abridged: as §4
The subject of data set [2] is Trichophyton mentagrophytes. Nature of the data set: Antifungal activity against Trichophyton mentagrophytes ATCC 9972. It counts as functional. In outline: as §4

Each structure is given as a SMILES string. ≈ marks a conversion by molar mass, not a printed value.

For orientation: GI50 means the concentration that inhibits growth by half. A word on the HC50: it is the concentration giving 50% haemolysis. For orientation: MFC means the smallest concentration meeting the test's criterion for killing the fungus. In general, MIC refers to the least concentration at which growth counts as inhibited. Low readings indicate a more susceptible organism, high ones a less susceptible organism. With `CCCN1C(=O)C=CC1=O`, the GI50 in the data set with MCF7, with NCI-H460 and in the data set with SF-268 was over 10 µg/mL throughout. Moreover, the HC50 in [1] was over 250 µg/mL. Moreover, the minimal fungicidal concentration (MFC) in the data set with Candida albicans was found to be 125 µg/mL (≈ 898 µM); against Candida tropicalis it was 125 µg/mL (≈ 898 µM); in the data set on Saccharomyces cerevisiae, 31.2 µg/mL (≈ 225 µM); against Cryptococcus neoformans, 15.6 µg/mL (≈ 112 µM); in the data set on Aspergillus fumigatus it was 31.2 µg/mL (≈ 225 µM); in the data set with Aspergillus flavus, 15.6 µg/mL (≈ 112 µM). The minimum fungicidal concentration (MFC) in the data set with Aspergillus niger came out at 15.6 µg/mL (≈ 112 µM); in the data set with Nannizzia gypsea, 7.81 µg/mL (≈ 56.1 µM); against Trichophyton rubrum it was 7.81 µg/mL (≈ 56.1 µM); in [2], 7.81 µg/mL (≈ 56.1 µM). Further, the minimum inhibitory concentration (MIC) against Candida albicans was 62.5 µg/mL (≈ 449 µM); in the data set with Candida tropicalis, 62.5 µg/mL (≈ 449 µM); against Saccharomyces cerevisiae, 15.6 µg/mL (≈ 112 µM); in the data set with Cryptococcus neoformans, 7.81 µg/mL (≈ 56.1 µM); in the data set with Aspergillus fumigatus it was 15.6 µg/mL (≈ 112 µM); against Aspergillus flavus it was 15.6 µg/mL (≈ 112 µM). Also, the minimum inhibitory concentration (MIC) came out at 15.6 µg/mL (≈ 112 µM) against Aspergillus niger, 3.9 µg/mL (≈ 28 µM) against Nannizzia gypsea, 3.9 µg/mL (≈ 28 µM) against Trichophyton rubrum and 7.81 µg/mL (≈ 56.1 µM) in data set [2].

For the compound `COc1ccc(N2C(=O)C=CC2=O)cc1`, the concentration for 50% growth inhibition (GI50) with MCF7, with NCI-H460 and in the data set on SF-268 was over 10 µg/mL each time. The 50% haemolytic concentration (HC50) in [1] was over 250 µg/mL. In addition, the MFC in the data set on Candida albicans is 125 µg/mL (≈ 615 µM); against Candida tropicalis it was 125 µg/mL (≈ 615 µM); with Saccharomyces cerevisiae, 62.5 µg/mL (≈ 308 µM); in the data set with Cryptococcus neoformans, 15.6 µg/mL (≈ 76.9 µM); against Aspergillus fumigatus, 125 µg/mL (≈ 615 µM); against Aspergillus flavus, 125 µg/mL (≈ 615 µM). Besides, the MFC came to 62.5 µg/mL (≈ 308 µM) in the data set on Aspergillus niger, 7.81 µg/mL (≈ 38.4 µM) against Nannizzia gypsea, 3.9 µg/mL (≈ 19.2 µM) against Trichophyton rubrum and 7.81 µg/mL (≈ 38.4 µM) in data set [2]. Also, the minimum inhibitory concentration (MIC) with Candida albicans is 62.5 µg/mL (≈ 308 µM); with Candida tropicalis, 62.5 µg/mL (≈ 308 µM); against Saccharomyces cerevisiae it was 31.2 µg/mL (≈ 154 µM); in the data set with Cryptococcus neoformans, 15.6 µg/mL (≈ 76.9 µM); against Aspergillus fumigatus, 62.5 µg/mL (≈ 308 µM); against Aspergillus flavus, 62.5 µg/mL (≈ 308 µM). Further, the MIC with Aspergillus niger turned out to be 31.2 µg/mL (≈ 154 µM); against Nannizzia gypsea it was 3.9 µg/mL (≈ 19.2 µM); in the data set on Trichophyton rubrum, 3.9 µg/mL (≈ 19.2 µM); in [2], 3.9 µg/mL (≈ 19.2 µM).

Consider `O=C1C=CC(=O)N1c1ccc(Br)cc1`, for which the GI50 with MCF7, with NCI-H460 and in the data set with SF-268 was over 10 µg/mL in each case. Further, the concentration for 50% haemolysis (HC50) in data set [1] was over 250 µg/mL. Moreover, the MFC in the data set with Candida albicans was found to be 31.2 µg/mL (≈ 124 µM); with Candida tropicalis, 62.5 µg/mL (≈ 248 µM); with Saccharomyces cerevisiae, 15.6 µg/mL (≈ 62 µM); against Cryptococcus neoformans, 15.6 µg/mL (≈ 62 µM); against Aspergillus fumigatus, 62.5 µg/mL (≈ 248 µM); in the data set with Aspergillus flavus, 62.5 µg/mL (≈ 248 µM). For the same compound, the MFC in the data set on Aspergillus niger came out at 62.5 µg/mL (≈ 248 µM); in the data set with Nannizzia gypsea, 3.9 µg/mL (≈ 15.5 µM); against Trichophyton rubrum, 3.9 µg/mL (≈ 15.5 µM); in data set [2], 3.9 µg/mL (≈ 15.5 µM). The minimal inhibitory concentration (MIC) in the data set with Candida albicans worked out at 15.6 µg/mL (≈ 62 µM); against Candida tropicalis, 15.6 µg/mL (≈ 62 µM); in the data set on Saccharomyces cerevisiae it was 7.81 µg/mL (≈ 31 µM); against Cryptococcus neoformans, 7.81 µg/mL (≈ 31 µM); against Aspergillus fumigatus, 31.2 µg/mL (≈ 124 µM); against Aspergillus flavus, 31.2 µg/mL (≈ 124 µM). Besides, the minimum inhibitory concentration (MIC) in the data set on Aspergillus niger was 31.2 µg/mL (≈ 124 µM); in the data set on Nannizzia gypsea, 3.9 µg/mL (≈ 15.5 µM); with Trichophyton rubrum, 1.95 µg/mL (≈ 7.74 µM); in data set [2] it was 1.95 µg/mL (≈ 7.74 µM).

As for `O=C1C=CC(=O)N1c1ccc2c(c1)OCO2`, the GI50 with MCF7, in the data set with NCI-H460 and in the data set on SF-268 was over 10 µg/mL each time. The HC50 in data set [1] was over 250 µg/mL. In addition, the MFC was found to be 62.5 µg/mL (≈ 288 µM) in the data set on Candida albicans; 62.5 µg/mL (≈ 288 µM) with Candida tropicalis; 15.6 µg/mL (≈ 72 µM) in the data set with Saccharomyces cerevisiae; 15.6 µg/mL (≈ 72 µM) against Cryptococcus neoformans; 125 µg/mL (≈ 576 µM) in the data set on Aspergillus fumigatus; 125 µg/mL (≈ 576 µM) against Aspergillus flavus. Moreover, the MFC against Aspergillus niger worked out at 125 µg/mL (≈ 576 µM); in the data set with Nannizzia gypsea, 1.95 µg/mL (≈ 8.98 µM); against Trichophyton rubrum, 3.9 µg/mL (≈ 18 µM); in data set [2], 3.9 µg/mL (≈ 18 µM). Besides, the minimal inhibitory concentration (MIC) came to 31.2 µg/mL (≈ 144 µM) with Candida albicans; 31.2 µg/mL (≈ 144 µM) with Candida tropicalis; 7.81 µg/mL (≈ 36 µM) in the data set on Saccharomyces cerevisiae; 7.81 µg/mL (≈ 36 µM) in the data set on Cryptococcus neoformans; 62.5 µg/mL (≈ 288 µM) against Aspergillus fumigatus; 62.5 µg/mL (≈ 288 µM) against Aspergillus flavus. The MIC stood at 62.5 µg/mL (≈ 288 µM) with Aspergillus niger, 1.95 µg/mL (≈ 8.98 µM) in the data set with Nannizzia gypsea, 1.95 µg/mL (≈ 8.98 µM) against Trichophyton rubrum and 1.95 µg/mL (≈ 8.98 µM) in data set [2].

Source of the values: ChEMBL document CHEMBL1772954, “Antifungal, cytotoxic and SAR studies of a series of N-alkyl, N-aryl and N-alkylphenyl-1,4-pyrrolediones and related compounds” (Bioorg Med Chem, 2011).
